Source: PubChem
IDH1 mut inh = IDH1 R132H (human) inhibition. IDH1 R132H reductase, diaphorase/resazurin fluorescence, 60 min. AID 624101. inhibition, % at 10 µM. O75874. hit rate 0.18% among 70,000; in the data active = inhibition above about 34%; inconclusive = no clear call, values can overlap the other calls; inactive = below about 11%
Target sequence (O75874 whole entry R132H): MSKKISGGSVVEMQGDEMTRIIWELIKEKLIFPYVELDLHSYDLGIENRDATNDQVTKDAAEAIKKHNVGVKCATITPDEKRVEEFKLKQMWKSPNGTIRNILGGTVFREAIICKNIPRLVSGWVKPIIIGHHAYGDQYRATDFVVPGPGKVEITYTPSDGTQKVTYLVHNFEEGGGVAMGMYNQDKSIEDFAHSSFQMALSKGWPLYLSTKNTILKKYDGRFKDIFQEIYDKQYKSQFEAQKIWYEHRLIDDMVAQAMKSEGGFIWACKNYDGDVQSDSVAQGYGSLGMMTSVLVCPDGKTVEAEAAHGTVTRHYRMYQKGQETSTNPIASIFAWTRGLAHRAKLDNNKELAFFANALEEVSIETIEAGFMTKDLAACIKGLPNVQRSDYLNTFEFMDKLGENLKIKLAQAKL
T cruzi growth-1 = inhibitors of T. cruzi proliferation; T. cruzi beta-gal in NIH3T3, GalScreen luminescence, 90 h; inhibition, % at 8.34 µM; hit rate 5.9% among 77,000;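 active = mean inhibition above about 93%, with at least 55% of replicates each passing it, limit read from the data, passing the limit was not always enough; inconclusive = only one of those two conditions holds; inactive = neither condition holds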
GASC1 inh = inhibitors of human demethylase GASC-1 KDM4C. hit rate 0.15% among 96,000. Q9H3R0. GST-KDM4C 2-372, H3K9me3 peptide, LANCE TR-FRET. inhibition, % at 12.5 µM;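 active = mean replicate inhibition above about 25%, with at least 55% of replicates also reaching it, limit read from the data, passing the limit was not always enough; inconclusive = only one of those two conditions met; inactive = neither condition met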
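Material: N-terminal GST-fused human GASC-1 (KDM4C) fragment, residues 2-372. Input: 10 nM enzyme. Incubation: enzyme reaction 30 min, then detection 60 min, both room temperature. Doses: one test concentration per compound. Read-out basis: inhibition from TR-FRET ratio decrease. Detection: LANCE TR-FRET, excitation 340 nm, emissions 618 and 671 nm.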
T cruzi growth-2 = Trypanosoma cruzi proliferation inhibition. shares compounds with T cruzi growth-1. T. cruzi beta-gal in NIH3T3, GalScreen luminescence, 90 h. inhibition, % at 8.35 µM. hit rate 72% among 5,600;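 active = mean replicate inhibition above about 95% and at least 55% of replicates individually reaching it, limit read from the data; inconclusive = only one of the two criteria is met; inactive = neither criterion is met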
T cruzi growth-3 = blocks T. cruzi growth in NIH3T3 host cells; T. cruzi beta-gal in NIH3T3, GalScreen luminescence, 90 h; hit rate 21% among 5,600; inhibition, % at 2.09 µM; shares compounds with T cruzi growth-1;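 active = mean inhibition above about 95%, with at least 55% of replicates also reaching it, limit read from the data; inconclusive = meets just one of the two conditions; inactive = meets neither condition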
3T3 cytotox = NIH/3T3 (mouse) viability loss | shares compounds with T cruzi growth-1 | NIH/3T3 viability, CellTiter-Glo ATP luminescence, 90 h | cytotoxicity (signal decrease), % at 8.35 µM | hit rate 14% among 5,600;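 active = mean signal decrease across replicates above about 35% based on untreated-well scatter, with enough replicates individually passing, limit read from the data; inconclusive = no rule stated though some were filed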
NIH3T3 tox 2 = kills mouse NIH/3T3 fibroblasts; shares compounds with T cruzi growth-1; NIH/3T3 viability, CellTiter-Glo ATP luminescence, 90 h; inhibition, % at 24.9 µM; hit rate 56% among 5,600;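 active = mean loss of cell viability signal at or above a set limit, and enough replicates individually reaching it; inconclusive = meets only the mean limit or only the replicate share; inactive = meets neither condition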
Hits are given with their value; i = inactive; ? = inconclusive; nt = not tested or not shown. This is one part of a sample in which hits are shown more often than they occur.

SMILES	IDH1 mut inh	T cruzi growth-1	GASC1 inh	T cruzi growth-2	T cruzi growth-3	3T3 cytotox	NIH3T3 tox 2
COc1ccc(C#Cc2ccc3c(c2)O[C@H](CN(C)C(=O)NC2CCCCC2)[C@H](C)CN([C@H](C)CO)S3(=O)=O)cc1	i	?	i	?	113.1	i	i
CO[C@H]1CN(C)C(=O)c2cc(NC(=O)C3CC3)ccc2OC[C@H](C)N(Cc2cc(F)ccc2F)C[C@@H]1C	i	97	i	108	i	i	45
CC(C)=CC(=O)CC(O)(c1ccccc1)c1ccccc1	i	nt	nt	nt	nt	nt	nt
C[C@H](CO)N1C[C@H](C)[C@@H](CN(C)Cc2cccnc2)Oc2cc(-c3cncnc3)ccc2S1(=O)=O	nt	i	i	nt	nt	nt	nt
COC(=O)c1ccccc1NC(=O)CNC(=O)c1ccc(C(C)(C)C)cc1	i	nt	nt	nt	nt	nt	nt
C[C@@H]1CCCCO[C@@H](CN(C)CC2CCCCC2)[C@H](C)CN([C@H](C)CO)C(=O)c2cc(NC(=O)Nc3ccc(F)cc3)ccc2O1	i	105	i	95	112	i	102
C[C@@H]1CN([C@@H](C)CO)C(=O)Cc2cc(NC(=O)Nc3ccc4c(c3)OCO4)ccc2O[C@@H]1CN(C)Cc1ccc(Oc2ccccc2)cc1	nt	i	i	nt	nt	nt	nt
C[C@@H]1CN([C@H](C)CO)C(=O)c2cc(NC(=O)c3ccncc3)ccc2O[C@@H](C)CCCCO[C@@H]1CN(C)S(=O)(=O)c1ccc(Cl)cc1	nt	?	i	95	i	i	i
Cc1cc(Br)c(NC(=O)CSc2ncn(-c3ccccc3)n2)cc1C	i	nt	nt	nt	nt	nt	nt
COC(=O)c1c(NC(=O)CC2Nc3cccc4cccc(c34)NC2=O)sc2c1CCCC2 (stereo not given)	i	nt	nt	nt	nt	nt	nt
C[C@@H]1CN([C@H](C)CO)S(=O)(=O)c2ccc(-c3cccc(C#N)c3)cc2O[C@H]1CN(C)C	i	110	i	i	i	i	36
C[C@H](CO)N1C[C@H](C)[C@@H](CN(C)Cc2ccc(Cl)c(Cl)c2)Oc2ccc(NC(=O)Nc3cccc4ccccc34)cc2C1=O	nt	i	i	nt	nt	nt	nt
C[C@H]1CN([C@@H](C)CO)C(=O)c2cccc(NS(C)(=O)=O)c2O[C@@H]1CN(C)S(=O)(=O)c1cccs1	i	?	i	i	i	i	48
COc1ccc(S(=O)(=O)Nc2cccc3c2O[C@H](CN(C)Cc2ccc(Cl)c(Cl)c2)[C@H](C)CN([C@H](C)CO)C3=O)cc1	i	i	i	nt	nt	nt	nt
COc1ccc(S(=O)(=O)N(C)C[C@@H]2OCCCC[C@@H](C)Oc3ccc(NS(=O)(=O)c4ccc(F)cc4)cc3C(=O)N([C@@H](C)CO)C[C@@H]2C)cc1	i	112	i	101	i	i	53
C[C@H]1CN([C@@H](C)CO)S(=O)(=O)c2ccc(/C=C/c3ccccc3)cc2O[C@@H]1CN(C)C	i	i	i	nt	nt	nt	nt
Cc1cc2nn(-c3cccc4ccccc34)nc2cc1NC(=O)COc1ccc([N+](=O)[O-])cc1	i	nt	nt	nt	nt	nt	nt
COc1ccc([N+](=O)[O-])cc1NC(=O)c1cc(-c2ccccn2)nc2ccc(C)cc12	i	nt	nt	nt	nt	nt	nt
COc1ccccc1NC(=O)CNC(=O)c1ccccc1F	i	nt	nt	nt	nt	nt	nt
O=C(CSc1nc(-c2ccccc2)cs1)Nc1ccccc1	i	nt	nt	nt	nt	nt	nt
C[C@@H]1CN([C@H](C)CO)S(=O)(=O)c2ccc(C3=CCCCC3)cc2O[C@@H]1CN(C)Cc1ccccc1	i	125	i	97	102	i	105
CC(=O)Nc1ccc(OCC(=O)Nc2ccc(Cl)c(Cl)c2)cc1	i	nt	nt	nt	nt	nt	nt
N#Cc1ccc(-c2ccc([C@@H]3[C@H]4CN(S(=O)(=O)c5ccccc5)CCCCN4[C@H]3CO)cc2)cc1	nt	100.8	i	103.3	i	i	28.9
CSc1cccc(NC(=O)CN(C)S(=O)(=O)c2c(C)cc(C)cc2C)c1	i	nt	nt	nt	nt	nt	nt
C[C@H](CO)N1C[C@H](C)[C@H](CN(C)C(=O)c2ccc(F)cc2)Oc2cc(-c3cccc(C#N)c3)ccc2S1(=O)=O	i	104	i	i	i	i	64
SMILES	IDH1 mut inh	T cruzi growth-1	GASC1 inh	T cruzi growth-2	T cruzi growth-3	3T3 cytotox	NIH3T3 tox 2
COc1ccccc1S(=O)(=O)N(C)C[C@@H]1Oc2cc(/C=C/c3ccccc3)ccc2S(=O)(=O)N([C@@H](C)CO)C[C@H]1C	i	128	i	102	106	65	62
C[C@H](CO)N1C[C@H](C)[C@@H](CN(C)CC2CC2)OCCCC[C@H](C)Oc2ccc(NC(=O)Nc3ccc(F)cc3)cc2C1=O	nt	i	i	nt	nt	nt	nt
O=c1[nH]c(SCc2ccccc2[N+](=O)[O-])nc2ccccc12	i	nt	nt	nt	nt	nt	nt
COC(=O)C1(Cc2ccc(O)cc2)OC(=O)C(OC)=C1c1ccc(O)cc1 (stereo not given)	i	nt	nt	nt	nt	nt	nt
Cc1cccc(S(=O)(=O)N2CCCCN3[C@H](C2)[C@@H](c2ccc(-c4ccccc4)cc2)[C@@H]3CO)c1	nt	i	nt	nt	nt	nt	nt
O=C(Nc1ccccc1F)N1CCCCN2[C@H](CO)[C@@H](c3ccc(/C=C/c4ccccc4)cc3)[C@@H]2C1	nt	111.5	i	98.3	101.1	i	104.8
C[C@H]1CN([C@@H](C)CO)S(=O)(=O)c2ccc(C#CC3CCCC3)cc2O[C@@H]1CN(C)C(=O)Nc1cc(F)ccc1F	i	nt	i	nt	nt	nt	nt
COc1ccc(C#Cc2ccc([C@@H]3[C@@H](CO)N4CCCCN(C(=O)Nc5cccc(F)c5)C[C@H]34)cc2)cc1	nt	i	i	nt	nt	nt	nt
COc1ccccc1-c1ccc([C@H]2[C@@H](CO)N3CCCCN(C(=O)NC4CCCC4)C[C@@H]23)cc1	nt	100.3	i	109.1	i	i	34.1
Cc1c(Cl)cccc1NC(=O)CN(C)S(=O)(=O)c1ccc2ccccc2c1	i	nt	nt	nt	nt	nt	nt
COC(=O)c1ccccc1NC(=O)CSc1nc2ccc(C)cc2[nH]1	i	nt	nt	nt	nt	nt	nt
C[C@H](CO)N1C[C@H](C)[C@@H](CN(C)C)Oc2cc(-c3cccc(C#N)c3)ccc2S1(=O)=O	i	i	i	nt	nt	nt	nt
Cc1ccc(NC(=O)CC(N)C(=O)O)cc1 (stereo not given)	i	nt	nt	nt	nt	nt	nt
C[C@H]1CN([C@@H](C)CO)S(=O)(=O)c2ccc(C#Cc3ccccn3)cc2O[C@H]1CN(C)C	i	nt	i	nt	nt	nt	nt
COc1cccc(S(=O)(=O)N(C)C[C@@H]2Oc3cc(C#CCC(C)C)ccc3S(=O)(=O)N([C@@H](C)CO)C[C@H]2C)c1	i	96	i	103	108	43	78
CCn1c(SCC(=O)Nc2cccc(SC)c2)nnc1-c1ccccc1Cl	i	nt	nt	nt	nt	nt	nt
CCCNC(=O)N(C)C[C@H]1Oc2cc(C#Cc3cccc(F)c3)ccc2S(=O)(=O)N([C@@H](C)CO)C[C@H]1C	i	114	?	102	105	i	51
